The source made the active and inactive calls. No cut-off for these calls is given here. Positions of bridges follow the written chain, without caps; N, C: chain ends. Residues, ends and D or L forms follow the SMILES beside them.
Tests used:
[1] = target: T1, Urokinase-type plasminogen activator (Mus musculus, UniProt P06869); assay: Inhibition of mouse uPA preincubated for 15 mins followed by chromogenic substrate addition
[2] = target: Plasma kallikrein (Mus musculus, UniProt P26262); assay: Inhibition of mouse plasma kallikrein preincubated for 15 mins followed by chromogenic substrate addition
[3] = target: Tissue-type plasminogen activator (Homo sapiens, UniProt P00750); assay: Inhibition of human tissue-type plasminogen activator preincubated for 15 mins followed by chromogenic substrate addition
[4] = target: Tissue-type plasminogen activator (Mus musculus, UniProt P11214); assay: Inhibition of mouse tissue-type plasminogen activator preincubated for 15 mins followed by chromogenic substrate addition
[5] = target: Prothrombin (Homo sapiens, UniProt P00734); assay: Inhibition of human thrombin preincubated for 15 mins followed by chromogenic substrate addition
[6] = Inhibition of mouse trypsin preincubated for 15 mins followed by chromogenic substrate addition
[7] = target: Coagulation factor XI (Homo sapiens, UniProt P03951); assay: Inhibition of human factor 11a preincubated for 15 mins followed by chromogenic substrate addition
[8] = target: T2, Suppressor of tumorigenicity 14 protein (Homo sapiens, UniProt Q9Y5Y6); assay: Inhibition of human matriptase preincubated for 15 mins followed by chromogenic substrate addition
T2 sequence (Q9Y5Y6 whole entry): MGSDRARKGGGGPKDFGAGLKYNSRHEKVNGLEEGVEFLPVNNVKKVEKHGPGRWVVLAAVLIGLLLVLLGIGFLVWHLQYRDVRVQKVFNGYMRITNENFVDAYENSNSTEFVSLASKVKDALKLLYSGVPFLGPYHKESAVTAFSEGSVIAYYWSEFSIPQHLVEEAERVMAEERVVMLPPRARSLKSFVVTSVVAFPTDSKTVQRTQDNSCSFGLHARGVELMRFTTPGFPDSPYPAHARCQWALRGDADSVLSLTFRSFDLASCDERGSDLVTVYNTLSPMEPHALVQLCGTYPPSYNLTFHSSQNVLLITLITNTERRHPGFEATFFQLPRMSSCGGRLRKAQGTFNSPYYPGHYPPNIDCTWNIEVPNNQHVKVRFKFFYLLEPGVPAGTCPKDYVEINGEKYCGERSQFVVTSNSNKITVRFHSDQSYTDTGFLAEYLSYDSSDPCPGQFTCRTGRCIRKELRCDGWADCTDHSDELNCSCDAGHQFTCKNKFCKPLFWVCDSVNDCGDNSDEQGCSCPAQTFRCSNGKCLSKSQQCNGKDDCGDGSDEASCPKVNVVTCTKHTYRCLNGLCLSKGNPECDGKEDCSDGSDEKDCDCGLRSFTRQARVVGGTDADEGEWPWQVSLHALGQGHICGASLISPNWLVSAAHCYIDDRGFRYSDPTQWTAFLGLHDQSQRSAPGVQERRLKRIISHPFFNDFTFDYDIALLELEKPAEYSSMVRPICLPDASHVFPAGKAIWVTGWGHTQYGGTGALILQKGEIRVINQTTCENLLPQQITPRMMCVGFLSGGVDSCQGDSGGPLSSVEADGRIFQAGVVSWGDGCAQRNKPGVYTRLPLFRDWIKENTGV

[9] = target: Vitamin K-dependent protein C (Homo sapiens, UniProt P04070); assay: Inhibition of human activated protein C preincubated for 15 mins followed by chromogenic substrate addition
[10] = target: Urokinase-type plasminogen activator (Mus musculus) (UniProt P06869); assay: Binding affinity to mouse uPA assessed as dissociation rate constant after 600 secs by SPR assay
[11] = target: Urokinase-type plasminogen activator (Mus musculus) (UniProt P06869); assay: Inhibition of the intrinsic peri-cellular uPA in mouse CT26 cells assessed as reduction in cell migration at 30 to 100 uM measured every hour by wound healing assay relative to control; format: cell-based
[12] = target: T1, Urokinase-type plasminogen activator; assay: Inhibition of uPA in presence of 75% mouse […] measured immediately
Procedure, shortened: (§1)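 Peptide was preincubated in 75% murine plasma for 0–24 h (sampled at 0, 2, 8 and 24 h). Residual uPA-inhibitory activity was then measured and expressed as IC50.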

[13] = target: T1, Urokinase-type plasminogen activator; assay: Inhibition of uPA in presence of 75% mouse […] measured at 2 hrs; procedure, shortened: as §1
[14] = target: T1, Urokinase-type plasminogen activator; assay: Inhibition of uPA in presence of 75% mouse […] measured at 8 hrs; procedure, shortened: as §1
[15] = Stability in 75% mouse plasma assessed as protease-mediated compound degradation measured within 8 hrs; format: ADME, cell-free; procedure, shortened: as §1
[16] = system: CT26; assay: Antimetastatic activity against GFP-fused mouse CT26 cells allografted in Balb/c mouse assessed as reduction in relative fluorescence at 1.13 mg/kg, ip administered daily for 15 days by fluorescence-based assay; format: functional, organism-based
Procedure, shortened: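 After iv GFP-CT-26 implantation (10^6 cells) in male Balb/c and daily ip dosing Days 1–15, lungs were removed on Day 16. Whole-lung GFP was imaged with 488 nm excitation (em 520) and quantified over a 20×20 mm2 area per lung. Non-implanted lungs served as background.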

[17] = system: CT26; assay: Antimetastatic activity against GFP-fused mouse CT26 cells allografted in Balb/c mouse assessed as reduction in tumor nodule numbers at 1.13 mg/kg, ip administered daily for 15 days by fluorescence-based assay; format: functional, organism-based
Procedure, shortened: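 Male Balb/c mice received 10^6 GFP-CT-26 cells iv and daily ip dosing on Days 1–15. On Day 16, pleural-surface tumor nodules per lung were counted after soaking in formaldehyde.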

[18] = system: CT26; assay: Antimetastatic activity against GFP-fused mouse CT26 cells allografted in Balb/c mouse assessed as reduction in tumor nodule numbers at 11.3 mg/kg, ip administered daily for 15 days by fluorescence-based assay; format: functional; conditions: 360 h
Procedure, shortened: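 Lung metastasis model: male Balb/c mice (~20 g, 6/group) given 10^6 GFP-CT-26 cells i.v. with peptide or saline, daily i.p. dosing Day 1–15, sacrificed Day 16. Surface tumor nodules on pleural surfaces counted per lung after soaking in formaldehyde.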

[19] = system: CT26; assay: Antimetastatic activity against GFP-fused mouse CT26 cells allografted in Balb/c mouse assessed as reduction in hyperplastic weights at 11.3 mg/kg, ip administered daily for 15 days by fluorescence-based assay; format: functional; conditions: 360 h
Procedure, shortened: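 Lung metastasis model: male Balb/c mice (~20 g, 6/group) given 10^6 GFP-CT-26 cells i.v. with peptide or saline, then daily i.p. dosing Day 1–15. Lungs resected and weighed immediately at sacrifice on Day 16; hyperplastic weight = lung weight minus weight of lungs from non-implanted normal mice.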

[20] = Toxicity in Balb/c mouse allografted with mouse CT26 cells assessed as effect on body weight at 1.13 to 11.3 mg/kg, ip administered daily for 15 days; format: organism-based; conditions: in vivo, 360 h
[21] = Stability in 75% mouse plasma assessed as protease-mediated compound degradation measured 24 hrs post dose; format: ADME, cell-free; procedure, shortened: as §1
[22] = system: CT26; assay: Antimetastatic activity against mouse CT26 cells allografted in Balb/c mouse assessed as prolongation of mouse survival time at 11.3 mg/kg, ip administered daily for 15 days; format: functional, organism-based
[23] = Drug level in blood of GFP-fused mouse CT26 cells allografted in Balb/c mouse at 11.3 mg/kg, ip administered daily for 15 days; format: ADME, organism-based; conditions: read-out: Drug uptake

T1 sequence (P06869 21-178 limits assumed): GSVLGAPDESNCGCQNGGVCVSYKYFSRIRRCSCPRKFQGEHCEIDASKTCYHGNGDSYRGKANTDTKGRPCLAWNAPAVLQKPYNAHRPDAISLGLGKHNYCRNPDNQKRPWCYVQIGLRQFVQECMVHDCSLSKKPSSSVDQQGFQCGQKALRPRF
T1 sequence (P06869 180-433 limits assumed): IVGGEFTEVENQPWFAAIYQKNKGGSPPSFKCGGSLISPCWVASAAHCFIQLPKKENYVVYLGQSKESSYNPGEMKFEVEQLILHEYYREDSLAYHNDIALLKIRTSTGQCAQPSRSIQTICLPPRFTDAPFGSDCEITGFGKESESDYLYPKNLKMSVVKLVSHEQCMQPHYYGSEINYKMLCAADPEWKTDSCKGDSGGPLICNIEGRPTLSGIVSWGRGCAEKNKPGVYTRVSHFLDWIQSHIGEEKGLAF
Chain of Urokinase-type plasminogen activator (Mus musculus) (P06869 21-178 limits assumed): as the sequence (P06869 21-178 limits assumed) above
Chain of Urokinase-type plasminogen activator (Mus musculus) (P06869 180-433 limits assumed): as the sequence (P06869 180-433 limits assumed) above
Chain of Tissue-type plasminogen activator (Mus musculus, UniProt P11214) (P11214 whole entry): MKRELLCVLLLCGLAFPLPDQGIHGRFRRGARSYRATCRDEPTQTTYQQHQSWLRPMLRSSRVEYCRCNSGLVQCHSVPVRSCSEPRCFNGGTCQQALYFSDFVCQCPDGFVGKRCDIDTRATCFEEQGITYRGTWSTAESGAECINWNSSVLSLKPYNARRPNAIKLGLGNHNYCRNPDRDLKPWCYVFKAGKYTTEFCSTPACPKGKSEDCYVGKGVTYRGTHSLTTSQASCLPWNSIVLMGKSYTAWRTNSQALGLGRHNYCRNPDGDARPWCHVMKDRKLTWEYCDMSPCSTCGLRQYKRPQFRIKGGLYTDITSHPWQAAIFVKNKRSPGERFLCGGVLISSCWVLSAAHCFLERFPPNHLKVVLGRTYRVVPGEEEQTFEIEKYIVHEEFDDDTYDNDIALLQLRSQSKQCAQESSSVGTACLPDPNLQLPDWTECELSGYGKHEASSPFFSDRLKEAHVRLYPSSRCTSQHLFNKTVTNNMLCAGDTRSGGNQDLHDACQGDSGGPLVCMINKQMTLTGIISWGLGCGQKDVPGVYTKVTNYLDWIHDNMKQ
Chain of Coagulation factor XI (P03951 19-387 limits assumed): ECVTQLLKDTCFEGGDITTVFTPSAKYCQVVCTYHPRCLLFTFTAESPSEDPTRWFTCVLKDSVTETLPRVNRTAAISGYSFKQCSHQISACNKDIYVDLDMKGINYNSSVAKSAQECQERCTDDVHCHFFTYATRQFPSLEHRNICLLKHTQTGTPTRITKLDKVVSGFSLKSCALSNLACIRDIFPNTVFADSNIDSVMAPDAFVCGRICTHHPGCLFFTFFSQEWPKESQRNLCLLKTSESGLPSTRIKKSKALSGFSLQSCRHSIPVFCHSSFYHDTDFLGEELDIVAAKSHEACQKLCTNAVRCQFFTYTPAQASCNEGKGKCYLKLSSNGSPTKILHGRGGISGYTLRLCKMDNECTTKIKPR
Chain of Coagulation factor XI (P03951 388-625 limits assumed): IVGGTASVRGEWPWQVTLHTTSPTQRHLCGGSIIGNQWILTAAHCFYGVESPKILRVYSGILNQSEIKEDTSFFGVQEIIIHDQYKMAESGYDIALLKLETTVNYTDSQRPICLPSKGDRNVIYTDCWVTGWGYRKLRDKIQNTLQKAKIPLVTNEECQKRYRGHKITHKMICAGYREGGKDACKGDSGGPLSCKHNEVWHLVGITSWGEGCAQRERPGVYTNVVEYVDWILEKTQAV
Chain of Plasma kallikrein (P26262 20-390 limits assumed): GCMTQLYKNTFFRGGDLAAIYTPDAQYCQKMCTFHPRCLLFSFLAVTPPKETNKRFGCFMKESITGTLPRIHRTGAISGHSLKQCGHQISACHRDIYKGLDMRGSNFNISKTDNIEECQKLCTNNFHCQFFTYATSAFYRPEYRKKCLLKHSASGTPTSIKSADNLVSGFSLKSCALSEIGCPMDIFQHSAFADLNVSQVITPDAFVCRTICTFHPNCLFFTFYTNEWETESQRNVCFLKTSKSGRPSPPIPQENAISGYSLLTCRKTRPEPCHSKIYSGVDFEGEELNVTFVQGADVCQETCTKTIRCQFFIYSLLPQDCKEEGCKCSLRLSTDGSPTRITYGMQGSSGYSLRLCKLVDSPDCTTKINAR
Chain of Plasma kallikrein (P26262 391-638 limits assumed): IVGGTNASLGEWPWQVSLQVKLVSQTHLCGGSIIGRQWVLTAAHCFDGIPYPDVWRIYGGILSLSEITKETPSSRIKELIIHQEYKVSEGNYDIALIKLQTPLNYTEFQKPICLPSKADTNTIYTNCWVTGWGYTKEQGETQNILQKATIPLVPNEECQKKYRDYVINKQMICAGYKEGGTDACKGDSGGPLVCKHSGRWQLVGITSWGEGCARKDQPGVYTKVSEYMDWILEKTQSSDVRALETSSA
Chain of Tissue-type plasminogen activator (Homo sapiens, UniProt P00750) (P00750 whole entry): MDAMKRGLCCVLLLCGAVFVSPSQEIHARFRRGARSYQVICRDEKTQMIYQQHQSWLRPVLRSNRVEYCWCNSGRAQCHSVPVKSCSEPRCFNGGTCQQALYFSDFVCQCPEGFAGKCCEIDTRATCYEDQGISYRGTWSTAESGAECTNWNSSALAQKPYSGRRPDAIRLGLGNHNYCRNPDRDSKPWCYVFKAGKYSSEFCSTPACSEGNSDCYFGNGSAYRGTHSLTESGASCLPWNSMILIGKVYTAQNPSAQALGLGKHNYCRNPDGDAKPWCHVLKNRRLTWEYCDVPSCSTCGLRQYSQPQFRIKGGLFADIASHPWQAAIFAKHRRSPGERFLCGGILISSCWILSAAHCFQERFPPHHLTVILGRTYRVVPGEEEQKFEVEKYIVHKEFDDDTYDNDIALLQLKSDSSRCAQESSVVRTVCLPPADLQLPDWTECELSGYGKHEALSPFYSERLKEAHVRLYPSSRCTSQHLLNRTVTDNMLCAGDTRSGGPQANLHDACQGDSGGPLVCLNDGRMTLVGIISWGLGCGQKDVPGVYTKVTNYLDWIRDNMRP
Chain of Vitamin K-dependent protein C (P04070 43-197 limits assumed): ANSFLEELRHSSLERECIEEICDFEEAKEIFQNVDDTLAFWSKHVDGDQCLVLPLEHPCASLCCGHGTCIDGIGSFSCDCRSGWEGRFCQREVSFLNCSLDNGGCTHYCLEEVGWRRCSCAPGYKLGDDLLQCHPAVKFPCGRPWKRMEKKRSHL
Chain of Vitamin K-dependent protein C (P04070 212-461 limits assumed): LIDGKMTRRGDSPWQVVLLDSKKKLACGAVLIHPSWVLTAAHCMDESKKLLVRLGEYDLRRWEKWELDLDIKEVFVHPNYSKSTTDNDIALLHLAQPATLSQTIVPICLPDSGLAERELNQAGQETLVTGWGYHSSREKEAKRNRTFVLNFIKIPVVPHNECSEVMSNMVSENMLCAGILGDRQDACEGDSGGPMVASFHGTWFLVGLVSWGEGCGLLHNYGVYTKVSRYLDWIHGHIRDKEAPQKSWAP

Question: Which Ki [1] does the source give for CC[C@H](C)[C@@H]1NC(=O)[C@H](Cc2ccc(O)cc2)NC(=O)[C@H](CCCNC(=N)N)NC(=O)[C@H](CO)NC(=O)[C@H](Cc2ccc(O)cc2)NC(=O)[C@H](C)NC(=O)[C@@H]2CCCN2C(=O)[C@@H](N)CSSC[C@@H](C(=O)O)NC(=O)CNC1=O (H-CPAYSRYIGC-OH; disulfide 1-10) here?
Answer: The Ki was 0.0068 µM.

Question: And the Ki [2]?
Answer: The Ki was over 25 µM.

Question: What about the Ki [3] of the same compound?
Answer: Its Ki is over 25 µM.

Question: What about the Ki [4] of the same compound?
Answer: The Ki was over 25 µM.

Question: And the Ki [5]?
Answer: The Ki was over 25 µM.

Question: And the Ki [6]?
Answer: Its Ki is 2.1 µM.

Question: What about the Ki [7] of the same compound?
Answer: Its Ki is over 25 µM.

Question: What about the Ki [8] of the same compound?
Answer: Its Ki is over 25 µM.

Question: What about the Ki [9] of the same compound?
Answer: Its Ki is over 25 µM.

Question: And the K [10]?
Answer: Its K is 0.00066 s⁻¹.

Question: What about the inhibition [11] of the same compound?
Answer: Its inhibition is 30%.

Question: What about the IC50 [12] of the same compound?
Answer: The IC50 was 0.0101 µM.

Question: What about the IC50 [13] of the same compound?
Answer: Its IC50 is 0.0119 µM.

Question: What about the IC50 [14] of the same compound?
Answer: The IC50 was 0.0113 µM.

Question: And the Stability [15]?
Answer: The Stability was “Stable”.

Question: And the Activity [16]?
Answer: Its Activity is “inactive”.

Question: What about the Activity [17] of the same compound?
Answer: Its Activity is “inactive”.

Question: What about the inhibition in vivo at 11.3 mg/kg [18] of the same compound?
Answer: The inhibition in vivo at 11.3 mg/kg was 46.5%.

Question: What about the inhibition in vivo at 11.3 mg/kg [19] of the same compound?
Answer: Its inhibition in vivo at 11.3 mg/kg is 51.7%.

Question: What about the Activity [20] of the same compound?
Answer: Its Activity is “Non-Toxic”.

Question: What about the Stability [21] of the same compound?
Answer: Its Stability is “Unstable”.

Question: What about the Activity [22] of the same compound?
Answer: The Activity was “inactive”.

Question: And the concentration at 360 h [23]?
Answer: Its concentration at 360 h is 100 µM.

Source: ChEMBL document CHEMBL4422663, “Suppression of Tumor Growth and Metastases by Targeted Intervention in Urokinase Activity with Cyclic Peptides” (J Med Chem, 2019)
